Values after ≈ are worked out from the molar mass of the structure shown.
Tests used:
COLO 205 = assay: Cytotoxicity against human COLO205 cells; format: functional; details: read-out: ED50 (the source's name)
KB = assay: Cytotoxicity against human KB cells; format: functional; details: read-out: ED50 (the source's name)
[1] = Cytotoxicity against mouse RAW264.7 cells assessed as cell viability by MTT reduction assay; format: cell-based; details: read-out: Activity
How it was run: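 Viability was read by MTT reduction in RAW 264.7 macrophages exposed for 24 h at 37 °C to LPS (1 µg/mL) plus IFN-γ (50 U/mL) with the compound. Results are expressed relative to unstimulated basal control cells. Data are mean ± SEM of six experiments, each in triplicate.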

RAW264.7 [2] = assay: Inhibition of LPS/IFN-gamma-induced nitrite accumulation in mouse RAW264.7 cells at 0.2 mg/ml by Griess reagent assay; format: functional
How it was run: (§1)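 RAW 264.7 cells were grown in DMEM with 10% heat-inactivated FCS at 37 °C under 5% CO2. Compound (DMSO vehicle, 0.02–0.5%) was added together with LPS (1 µg/mL) plus IFN-γ (50 U/mL) for 24 h. Medium nitrite was measured with Griess reagent (1% sulfanilamide, 0.1% naphthylenediamine, 5% phosphoric acid) at OD550 against sodium nitrite standards. Data are mean ± SEM of six experiments, each in triplicate.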

RAW264.7 [3] = assay: Inhibition of LPS/IFN-gamma-induced nitrite accumulation in mouse RAW264.7 cells by Griess reagent assay; format: functional, cell-based; how it was run: as §1

| IC50 (RAW264.7 [3]) | SMILES | EC50 (COLO 205) | EC50 (KB) | viability [1] | inhibition at 200 µg/mL (RAW264.7 [2]) |
| --- | --- | --- | --- | --- | --- |
|  | CC1(C)C(O)CC[C@]2(C)[C@H]3CC=C4[C@@H]5C[C@@]6(C)CC(OC6=O)[C@]5(C)CC[C@@]4(C)[C@]3(C)CC[C@@H]12 (some centres undefined) | > 20 µg/mL | > 20 µg/mL |  |  |
|  | CC1(C)CC[C@]2(C)CC[C@]3(C)C(=CC(=O)[C@@H]4[C@@]5(C)CCC(=O)C(C)(C)[C@@H]5CC[C@]43C)[C@@H]2C1 | > 20 µg/mL | > 20 µg/mL |  |  |
|  | CC(=O)OC[C@]12[C@H](OC(C)=O)[C@H](OC(C)=O)[C@@H]3[C@@H](OC(=O)c4ccccc4)[C@@]14O[C@@]3(C)COC(=O)c1cccnc1C(C)C(C)C(=O)O[C@@H]([C@H](OC(C)=O)[C@@H]2OC(=O)c1ccccc1)[C@]4(C)O (some centres undefined) | > 20 µg/mL | > 20 µg/mL |  |  |
|  | CC(=O)OC[C@]12[C@H](O)[C@@H](OC(C)=O)[C@@H]3[C@@H](OC(C)=O)[C@@]14O[C@@]3(C)COC(=O)c1cccnc1[C@@H](C)[C@H](C)C(=O)O[C@@H]([C@H](OC(=O)c1ccc(=O)n(C)c1)[C@@H]2O)[C@]4(C)O [EMARGINATINE E] | 4.1 µg/mL (≈ 5.03 µM) | 1.7 µg/mL (≈ 2.09 µM) |  |  |
|  | CC(=O)OC[C@]12[C@H](OC(C)=O)[C@H](OC(C)=O)[C@@H]3[C@@H](OC(=O)c4ccccc4)[C@@]14O[C@@]3(C)COC(=O)c1cccnc1[C@@H](C)[C@H](C)C(=O)O[C@@H]([C@H](O)[C@@H]2OC(=O)c1ccccc1)[C@]4(C)O [EUOJAPONINE C] | > 20 µg/mL | > 20 µg/mL |  |  |
| 120 µg/mL (≈ 264 µM) | CO[C@H]1CC[C@]2(C)[C@H]3C(=O)C[C@@H]4C5=CC(C)(C)CC[C@]5(C)CC[C@@]4(C)[C@]3(C)CC[C@H]2C1(C)C [LAXIFOLONE A] |  |  | > 95% | > 80% |
|  | CC(=O)OC[C@]12[C@H](OC(C)=O)[C@H](OC(C)=O)[C@@H]3[C@@H](OC(C)=O)[C@@]14O[C@@]3(C)COC(=O)c1cccnc1C(C)C(C)C(=O)O[C@@H]([C@H](OC(C)=O)[C@@H]2OC(=O)c1ccccc1)[C@]4(C)O (some centres undefined) [MAYTEINE] | > 20 µg/mL | > 20 µg/mL |  |  |
|  | CC1(C)[C@@H](O)CC[C@]2(C)[C@H]3CC=C4[C@@H]5C[C@](C)(C(=O)O)C[C@H](O)[C@]5(C)CC[C@@]4(C)[C@]3(C)CC[C@@H]12 [MAYTENFOLIC ACID] | > 20 µg/mL | > 20 µg/mL |  |  |
|  | C[C@H]1C(=O)CC[C@@H]2[C@]1(C)CC(=O)[C@H]1[C@@]2(C)CC[C@@]2(C)[C@@H]3CC(C)(C)CC[C@]3(C)CC[C@]12C [PUTRANJIVADIONE] | > 20 µg/mL | > 20 µg/mL |  |  |
